From ChEMBL document CHEMBL4184236, “Design, synthesis and biological evaluation of matrine derivatives as potential anticancer agents” (Bioorg Med Chem Lett, 2018)

Key:
Type in all cases: functional, cell-based
[1] = tested on: SMMC-7721; assay: Anticancer activity against human SMMC7721 cells assessed as reduction in cell viability incubated for 48 hrs MTT assay; details: SMMC-7721, 48 h
Procedure, shortened: (§1)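 MTT assay on human hepatocarcinoma SMMC-7721, lung carcinoma A549 and nasopharyngeal carcinoma CNE2 cells, with matrine as comparator and cisplatin as positive control. IC50 is the concentration that lowers optical density of treated cells by 50% versus untreated cells, given as the mean ± SD of three experiments.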

[2] = tested on: A549; assay: Anticancer activity against human A549 cells assessed as reduction in cell viability incubated for 48 hrs MTT assay; details: A549, 48 h; procedure, shortened: as §1
[3] = tested on: CNE-2; assay: Anticancer activity against human CNE2 cells assessed as reduction in cell viability incubated for 48 hrs MTT assay; details: CNE-2, 48 h; procedure, shortened: as §1

Row | SMILES | IC50 [1] [µM] | IC50 [2] [µM] | IC50 [3] [µM]
1 | O=C1/C(=C/c2cccn2Cc2ccccc2Br)CC[C@@H]2[C@H]3CCCN4CCC[C@@H](CN12)[C@@H]34 | 15.1 | 12 | 17.3
2 | COc1ccc2c(c1)c(/C=C1\CC[C@@H]3[C@H]4CCCN5CCC[C@@H](CN3C1=O)[C@@H]45)cn2Cc1ccccc1Cl | 6.21 | 6.33 | 6.06
3 | COc1ccc2c(c1)c(/C=C1\CC[C@@H]3[C@H]4CCCN5CCC[C@@H](CN3C1=O)[C@@H]45)cn2Cc1ccc2ccccc2c1 | 6.89 | 7.45 | 6.72
4 | Cc1ccc2c(c1)c(/C=C1\CC[C@@H]3[C@H]4CCCN5CCC[C@@H](CN3C1=O)[C@@H]45)cn2Cc1cccc(Cl)c1 | 8.35 | 9.13 | 11.8
5 | O=C1/C(=C/c2cccn2Cc2ccc3ccccc3c2)CC[C@@H]2[C@H]3CCCN4CCC[C@@H](CN12)[C@@H]34 | 20.3 | 23.9 | 14.7
6 | COc1ccc(Br)c(Cn2cccc2/C=C2\CC[C@@H]3[C@H]4CCCN5CCC[C@@H](CN3C2=O)[C@@H]45)c1 | 12.2 | 14.5 | 11.6
7 | O=C1/C(=C/c2cccn2Cc2cccc(Br)c2)CC[C@@H]2[C@H]3CCCN4CCC[C@@H](CN12)[C@@H]34 | 16.2 | 13.8 | 15
8 | COc1ccc(Cn2cc(/C=C3\CC[C@@H]4[C@H]5CCCN6CCC[C@@H](CN4C3=O)[C@@H]56)c3ccccc32)cc1 | 8.01 | 11.2 | 8.43
9 | O=C1/C(=C/c2cccn2Cc2ccc(OCc3ccccc3)cc2)CC[C@@H]2[C@H]3CCCN4CCC[C@@H](CN12)[C@@H]34 | 12.9 | 13.1 | 10.8
10 | COc1ccc(Cn2cc(/C=C3\CC[C@@H]4[C@H]5CCCN6CCC[C@@H](CN4C3=O)[C@@H]56)c3ccccc32)cc1OC | 11.8 | 12.5 | 11.6
11 | COc1cc(Cn2cc(/C=C3\CC[C@@H]4[C@H]5CCCN6CCC[C@@H](CN4C3=O)[C@@H]56)c3ccccc32)cc(OC)c1OC | 15.5 | > 50 | 20
12 | COc1cccc(Cn2cc(/C=C3\CC[C@@H]4[C@H]5CCCN6CCC[C@@H](CN4C3=O)[C@@H]56)c3ccccc32)c1 | 13.7 | 15.3 | 9.31
13 | O=C1/C(=C/c2cn(Cc3ccc(Cl)cc3)c3ccccc23)CC[C@@H]2[C@H]3CCCN4CCC[C@@H](CN12)[C@@H]34 | 11.2 | 12.1 | 11
14 | O=C1/C(=C/c2cn(Cc3ccc(OC(F)(F)F)cc3)c3ccccc23)CC[C@@H]2[C@H]3CCCN4CCC[C@@H](CN12)[C@@H]34 | 6.82 | 7.03 | 6.64
15 | O=C1/C(=C/c2cn(Cc3ccccc3)c3ccccc23)CC[C@@H]2[C@H]3CCCN4CCC[C@@H](CN12)[C@@H]34 | 11.9 | 13.9 | 10.8
16 | Cc1cccc(Cn2cccc2/C=C2\CC[C@@H]3[C@H]4CCCN5CCC[C@@H](CN3C2=O)[C@@H]45)c1 | 30.7 | 44.3 | 24.5
17 | O=C1/C(=C/c2cn(Cc3cccc(Cl)c3)c3ccc(Br)cc23)CC[C@@H]2[C@H]3CCCN4CCC[C@@H](CN12)[C@@H]34 | 9.81 | 16.8 | 8.5
18 | O=C1/C(=C/c2cn(Cc3cccc(Cl)c3)c3cc(Cl)ccc23)CC[C@@H]2[C@H]3CCCN4CCC[C@@H](CN12)[C@@H]34 | 23.7 | 26.3 | 23.7
19 | O=C1/C(=C/c2ccc3c(ccn3Cc3ccc4ccccc4c3)c2)CC[C@@H]2[C@H]3CCCN4CCC[C@@H](CN12)[C@@H]34 | 27 | 30.2 | 14.3
20 | O=C1/C(=C/c2cn(Cc3ccc4ccccc4c3)c3ccccc23)CC[C@@H]2[C@H]3CCCN4CCC[C@@H](CN12)[C@@H]34 | 5.65 | 8.53 | 4.56
21 | O=C1/C(=C/c2cccc3c2ccn3Cc2cccc(Cl)c2)CC[C@@H]2[C@H]3CCCN4CCC[C@@H](CN12)[C@@H]34 | 6.83 | 7.07 | 6.64
22 | Cc1ccc2c(c1)c(/C=C1\CC[C@@H]3[C@H]4CCCN5CCC[C@@H](CN3C1=O)[C@@H]45)cn2Cc1ccc2ccccc2c1 | 3.26 | 5.04 | 3.53
23 | O=C1/C(=C/c2cccn2Cc2cccc(Cl)c2)CC[C@@H]2[C@H]3CCCN4CCC[C@@H](CN12)[C@@H]34 | 20.9 | 22.3 | 16.3

Row | SMILES | IC50 [1] [µM] | IC50 [2] [µM] | IC50 [3] [µM]
24 | O=C1/C(=C/c2cn(Cc3ccc(Br)cc3)c3ccccc23)CC[C@@H]2[C@H]3CCCN4CCC[C@@H](CN12)[C@@H]34 | 16.8 | 18.1 | 14.7
25 | CC(C)(C)c1ccc(Cn2ccc3c(/C=C4\CC[C@@H]5[C@H]6CCCN7CCC[C@@H](CN5C4=O)[C@@H]67)cccc32)cc1 | 13.8 | 15.5 | 9.75
26 | COc1cccc(Cn2cccc2/C=C2\CC[C@@H]3[C@H]4CCCN5CCC[C@@H](CN3C2=O)[C@@H]45)c1 | 13.4 | 29.8 | 7.05
27 | Cn1cccc1/C=C1\CC[C@@H]2[C@H]3CCCN4CCC[C@@H](CN2C1=O)[C@@H]34 | > 100 | > 100 | > 100
28 | Cc1cccc(Cn2cc(/C=C3\CC[C@@H]4[C@H]5CCCN6CCC[C@@H](CN4C3=O)[C@@H]56)c3ccccc32)c1 | 8.52 | 9.24 | 7.91
29 | O=C1/C(=C/c2cccn2Cc2ccc(Cl)cc2)CC[C@@H]2[C@H]3CCCN4CCC[C@@H](CN12)[C@@H]34 | 21.6 | 21.6 | 15.2
30 | Cc1ccc(Cn2cccc2/C=C2\CC[C@@H]3[C@H]4CCCN5CCC[C@@H](CN3C2=O)[C@@H]45)cc1 | 27.9 | 24.4 | 21.9
31 | Cc1ccc(Cn2cc(/C=C3\CC[C@@H]4[C@H]5CCCN6CCC[C@@H](CN4C3=O)[C@@H]56)c3ccccc32)cc1 | 9.12 | 9.84 | 8.91
32 | O=C1/C(=C/c2cn(Cc3ccc4ccccc4c3)c3ccc(Br)cc23)CC[C@@H]2[C@H]3CCCN4CCC[C@@H](CN12)[C@@H]34 | 8.65 | 9.74 | 12.5
33 | O=C1/C(=C/c2cn(Cc3ccc(OC(F)(F)F)cc3)c3ccc(Cl)cc23)CC[C@@H]2[C@H]3CCCN4CCC[C@@H](CN12)[C@@H]34 | 9.73 | 5.24 | 3.52
34 | Cc1cc(C)cc(Cn2cccc2/C=C2\CC[C@@H]3[C@H]4CCCN5CCC[C@@H](CN3C2=O)[C@@H]45)c1 | 49.4 | > 50 | 32.1
35 | CC(C)(C)c1ccc(Cn2ccc3cc(/C=C4\CC[C@@H]5[C@H]6CCCN7CCC[C@@H](CN5C4=O)[C@@H]67)ccc32)cc1 | 10.7 | 10.9 | 8.99
36 | COc1cc(Cn2cccc2/C=C2\CC[C@@H]3[C@H]4CCCN5CCC[C@@H](CN3C2=O)[C@@H]45)cc(OC)c1OC | 13.3 | 18.9 | 7.83
37 | O=C1/C(=C/c2cccn2Cc2ccccc2)CC[C@@H]2[C@H]3CCCN4CCC[C@@H](CN12)[C@@H]34 | 38.4 | 42.9 | 45.7
38 | O=C1/C(=C/c2cn(Cc3cccc(Cl)c3)c3ccccc23)CC[C@@H]2[C@H]3CCCN4CCC[C@@H](CN12)[C@@H]34 | 7.58 | 7.53 | 6.36
39 | CC(C)(C)c1ccc(Cn2cccc2/C=C2\CC[C@@H]3[C@H]4CCCN5CCC[C@@H](CN3C2=O)[C@@H]45)cc1 | 16 | 15.8 | 13.8
40 | COc1ccc2c(/C=C3\CC[C@@H]4[C@H]5CCCN6CCC[C@@H](CN4C3=O)[C@@H]56)cn(Cc3ccc(Cl)cc3)c2c1 | 8.73 | 10.1 | 6.84
41 | Cc1ccccc1Cn1cccc1/C=C1\CC[C@@H]2[C@H]3CCCN4CCC[C@@H](CN2C1=O)[C@@H]34 | 22.4 | 29.3 | 28.4
42 | O=C1/C(=C/c2cccn2Cc2ccc(OC(F)(F)F)cc2)CC[C@@H]2[C@H]3CCCN4CCC[C@@H](CN12)[C@@H]34 | 36.6 | 47.1 | 23.9
43 | COc1ccc2c(/C=C3\CC[C@@H]4[C@H]5CCCN6CCC[C@@H](CN4C3=O)[C@@H]56)cn(Cc3ccc4ccccc4c3)c2c1 | 9.06 | 13.2 | 5.42
44 | CC(C)(C)c1ccc(Cn2cc(/C=C3\CC[C@@H]4[C@H]5CCCN6CCC[C@@H](CN4C3=O)[C@@H]56)c3ccccc32)cc1 | 9.55 | 9.68 | 7.73
45 | O=C1CCC[C@@H]2[C@H]3CCCN4CCC[C@@H](CN12)[C@@H]34 [MATRINE] | 6590 | 5720 | 5280
